# ChEMBL document CHEMBL4715721, “Synthesis and optimization of novel allylated mono-carbonyl analogs of curcumin (MACs) act as potent anti-inflammatory agents against LPS-induced acute lung injury (ALI) in rats” (Eur J Med Chem, 2016)
# Active and inactive are the calls of the source. The calls are words filed in the database; no cut-off is given here.
# Key:
# RAW264.7 [1] = test: Antiinflammatory activity in mouse RAW264.7 cells assessed as decrease in LPS-induced IL-6 secretion at 10 microM incubated for 30 mins followed by LPS stimulation and measured after 24 hrs by ELISA relative to control; format: functional; settings: RAW264.7, 24.5 h, time 1470 min
# Method in brief: (§1)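 RAW264.7 cells in DMEM with 10% FBS at 37 °C, 5% CO₂; pretreated with 10 μM for 30 min, then LPS 0.5 μg/mL for 24 h. Medium TNF-α and IL-6 measured by ELISA and normalized to total protein of viable cells; percent inhibition, mean ± SD of three experiments.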
# [2] = Cytotoxicity against human HL7702 cells assessed as cell survival rate at 10 uM incubated for 24 hrs by MTT assay; format: cell-based; settings: HL7702 (L02) cells, read-out: Activity
# Method in brief: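 HL-7702 human normal hepatic cells exposed to 10 μM compound for 24 h; viability measured by MTT assay and given as survival rate, mean ± SD of three experiments.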
# RAW264.7 [3] = test: (§2) Cytotoxicity against mouse RAW264.7 cells assessed as cell survival rate at 10 uM; format: cell-based; settings: raw264.7, 10 µM
# RAW264.7 [4] = test: Antiinflammatory activity in mouse RAW264.7 cells assessed as decrease in LPS-induced TNF-alpha secretion at 10 microM incubated for 30 mins followed by LPS stimulation and measured after 24 hrs by ELISA relative to control; format: functional; settings: RAW264.7, 24.5 h, time 1470 min; method in brief: as §1
# [5] = Octanol-water partition coefficient, logP of compound; format: physicochemical
# RAW264.7 [6] = test: Antiinflammatory activity in mouse RAW264.7 cells assessed as decrease in LPS-induced IL-6 secretion incubated for 30 mins followed by LPS stimulation and measured after 24 hrs by ELISA; format: functional, cell-based; settings: dose 1-10 µM, time 1470.0 min
# Method in brief: (§3)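 RAW264.7 cells seeded at 4.0×10^5/plate overnight; pretreated at 1, 2.5, 5 or 10 μM for 30 min, then with or without LPS 0.5 μg/mL for 24 h. Medium IL-6 and TNF-α measured by ELISA and normalized to total protein; percent of LPS control, mean ± SEM of three independent experiments.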
# RAW264.7 [7] = test: Antiinflammatory activity in mouse RAW264.7 cells assessed as decrease in LPS-induced TNF-alpha secretion incubated for 30 mins followed by LPS stimulation and measured after 24 hrs by ELISA; format: functional, cell-based; settings: dose 1-10 µM, time 1470.0 min; method in brief: as §3
# [8] = Chemical stability of compound in PBS buffer containing 5% DMSO at pH 7.4 measured every 5 mins for 25 mins by UV-Vis absorption spectral analysis; format: physicochemical; settings: pH 7.4, 25 min
# Method in brief: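 Compound diluted from 1 mM stock in phosphate buffer pH 7.4 containing 5% DMSO; UV-visible spectra recorded from 250 to 600 nm at 25 °C in a 1 cm quartz cuvette, every 5 min for 25 min.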
# [9] = as §2; format: cell-based; settings: RAW264.7 cells, read-out: Activity
# [10] = Aqueous kinetic solubility of compound at pH 7.4; format: physicochemical; settings: read-out: Kinetic_solubility
# Mus musculus = test: Antiinflammatory activity against LPS-induced septic shock C57BL/6 mouse model assessed as proportion of died animals at 10 mg/kg, iv administered daily before LPS administration and monitored for 7 days (reference value: 100%); format: functional; settings: time 7 day
# Method in brief: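 Male C57BL/6 mice, n = 10 per group, were given the test agent as its hydrochloride salt (10 mg/kg IV) or saline vehicle. LPS (20 mg/kg IP) was injected afterwards. Survival was recorded every 24 h for 7 days after LPS.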
# Rattus norvegicus [11] = test: Antiinflammatory activity against LPS-induced acute lung injury rat model assessed as reduction in lung wet/dry ratio at 10 to 20 mg/kg administered before LPS instillation and measured after 6 hrs; format: functional, organism-based; settings: dose 10-20 mg/kg
# Method in brief: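 Edema index in rats killed 6 h after intratracheal LPS, with pretreatment at 10 or 20 mg/kg: right upper lung lobe excised, blotted and weighed wet, then dried at 65 °C for 48 h and reweighed; wet/dry weight ratio calculated.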
# Rattus norvegicus [12] = test: Antiinflammatory activity against LPS-induced acute lung injury rat model assessed as reduction in total protein content in BALF at 10 to 20 mg/kg administered before LPS instillation and measured after 6 hrs by BCA protein assay; format: functional, organism-based; settings: dose 10-20 mg/kg
# Method in brief: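 Left lung lavaged with saline (3 × 1.5 mL) 6 h after intratracheal LPS in rats pretreated at 10 or 20 mg/kg; lavage spun at 1000 rpm for 10 min; supernatant protein measured by BCA assay.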
# Rattus norvegicus [13] = test: Antiinflammatory activity against LPS-induced acute lung injury rat model assessed as reduction in lung edema at 10 to 20 mg/kg administered before LPS instillation and measured after 6 hrs by hematoxylin and eosin staining based microscopic analysis; format: functional, organism-based; settings: dose 10-20 mg/kg
# Method in brief: (§4)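 Rats pretreated at 10 or 20 mg/kg, then intratracheal LPS; lungs taken 6 h later, fixed in 4% paraformaldehyde, paraffin-embedded, cut at 5 μm, stained with hematoxylin-eosin, and examined by light microscopy for edema, hemorrhage, cell infiltration and epithelial/endothelial damage.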
# Rattus norvegicus [14] = test: Antiinflammatory activity against LPS-induced acute lung injury rat model assessed as reduction in alveolar hemorrhage in lungs at 10 to 20 mg/kg administered before LPS instillation and measured after 6 hrs by hematoxylin and eosin staining based microscopic analysis; format: functional, organism-based; settings: dose 10-20 mg/kg; method in brief: as §4
# Rattus norvegicus [15] = test: (§5) Antiinflammatory activity against LPS-induced acute lung injury rat model assessed as reduction in inflammatory cell infiltration in lungs at 10 to 20 mg/kg administered before LPS instillation and measured after 6 hrs by hematoxylin and eosin staining based microscopic analysis; format: functional, organism-based; settings: dose 10-20 mg/kg; method in brief: as §4
# Rattus norvegicus [16] = test: as §5, with “in destruction of epithelial and endothelial” for “in inflammatory”, “cell structure” for “cell infiltration”; format: functional, organism-based; settings: dose 10-20 mg/kg; method in brief: as §4
# Rattus norvegicus [17] = test: Antiinflammatory activity against LPS-induced acute lung injury rat model assessed as reduction in IL-6 level in BALF at 10 to 20 mg/kg administered before LPS instillation and measured after 6 hrs by ELISA; format: functional, organism-based; settings: dose 10-20 mg/kg
# Method in brief: (§6)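 Rats given intratracheal LPS after pretreatment at 10 or 20 mg/kg; killed 6 h after LPS under anaesthesia; BALF and lung collected. BALF IL-6 and TNF-α measured by ELISA in BALF supernatant; serum IL-6 measured; BALF total cells counted; lung MPO activity and TNF-α immunostaining assessed.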
# Rattus norvegicus [18] = test: Antiinflammatory activity against LPS-induced acute lung injury rat model assessed as reduction in TNF-alpha level in BALF at 10 to 20 mg/kg administered before LPS instillation and measured after 6 hrs by ELISA; format: functional, organism-based; settings: dose 10-20 mg/kg; method in brief: as §6
# Rattus norvegicus [19] = test: Antiinflammatory activity against LPS-induced acute lung injury rat model assessed as reduction in IL-6 level in serum at 10 to 20 mg/kg administered before LPS instillation and measured after 6 hrs by ELISA; format: functional, organism-based; settings: dose 10-20 mg/kg; method in brief: as §6
# Rattus norvegicus [20] = test: Antiinflammatory activity against LPS-induced acute lung injury rat model assessed as decrease in neutrophil infiltration in lungs by measuring decrease in MPO activity at 10 to 20 mg/kg administered before LPS instillation and measured after 6 hrs; format: functional, organism-based; settings: dose 10-20 mg/kg; method in brief: as §6
# Rattus norvegicus [21] = test: Antiinflammatory activity against LPS-induced acute lung injury rat model assessed as reduction in total cells in BALF at 10 to 20 mg/kg administered before LPS instillation and measured after 6 hrs; format: functional, organism-based; settings: dose 10-20 mg/kg; method in brief: as §6
# Rattus norvegicus [22] = test: Antiinflammatory activity against LPS-induced acute lung injury rat model assessed as reduction in CD-68 stained macrophage numbers in lungs at 10 to 20 mg/kg administered before LPS instillation and measured after 6 hrs by immunohistochemical analysis; format: functional, organism-based; settings: dose 10-20 mg/kg
# Method in brief: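 Lung sections from rats given intratracheal LPS, pretreated at 10 or 20 mg/kg, killed 6 h after LPS; immunohistochemistry for the macrophage marker CD68, with CD68-positive cells counted.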
# Rattus norvegicus [23] = test: Antiinflammatory activity against LPS-induced acute lung injury rat model assessed as reduction in TNFalpha expression in lung tissue at 10 to 20 mg/kg administered before LPS instillation and measured after 6 hrs by immunohistochemical analysis; format: functional, organism-based; settings: dose 10-20 mg/kg; method in brief: as §6
# BEAS-2B [24] = test: Antiinflammatory activity in human BEAS-2B cells assessed as reduction in LPS-induced IL-6 mRNA expression incubated for 30 mins followed by LPS stimulation and measured after 24 hrs by qRT-PCR analysis; format: functional, cell-based; settings: dose 10-20 µM, time 1470.0 min
# Method in brief: (§7)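 Beas-2B cells seeded at 7.0×10^5/plate overnight at 37 °C, 5% CO₂; pretreated with 10 μM for 30 min, then LPS 1 μg/mL for 24 h. Total RNA extracted with TRIZOL; two-step SYBR Green RT-qPCR. Expressed as percent of LPS control; mean ± SEM of three independent experiments.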
# BEAS-2B [25] = test: Antiinflammatory activity in human BEAS-2B cells assessed as reduction in LPS-induced IL-1beta mRNA expression incubated for 30 mins followed by LPS stimulation and measured after 24 hrs by qRT-PCR analysis; format: functional, cell-based; settings: dose 10-20 µM, time 1470.0 min; method in brief: as §7
# BEAS-2B [26] = test: Antiinflammatory activity in human BEAS-2B cells assessed as reduction in LPS-induced TNFalpha mRNA expression incubated for 30 mins followed by LPS stimulation and measured after 24 hrs by qRT-PCR analysis; format: functional, cell-based; settings: dose 10-20 µM, time 1470.0 min; method in brief: as §7
# BEAS-2B [27] = test: Antiinflammatory activity in human BEAS-2B cells assessed as reduction in LPS-induced VCAM-1 mRNA expression incubated for 30 mins followed by LPS stimulation and measured after 24 hrs by qRT-PCR analysis; format: functional, cell-based; settings: dose 10-20 µM, time 1470.0 min; method in brief: as §7
smiles,measurement,setting,value
C=CCc1cc(/C=C2\CN(CCC)C/C(=C\c3ccc(O)c(CC=C)c3)C2=O)ccc1O,inhibition at 10 µM,RAW264.7 [1],76.1%
same,"viability at 24 h, 10 µM",[2],75.2%
same,Activity,RAW264.7 [3],Non-Toxic
C=CCc1cc(/C=C2\CN(C)C/C(=C\c3ccc(O)c(CC=C)c3)C2=O)ccc1O,inhibition at 10 µM,RAW264.7 [1],57.1%
same,"viability at 24 h, 10 µM",[2],80.3%
same,Activity,RAW264.7 [3],Non-Toxic
C=CCc1cc(/C=C2\CN(C3CC3)C/C(=C\c3ccc(N4CCCC4)cc3)C2=O)ccc1O,inhibition at 10 µM,RAW264.7 [1],49.9%
same,inhibition at 10 µM,RAW264.7 [4],17.6%
same,"viability at 24 h, 10 µM",[2],95.5%
same,logP,[5],4.33
C=CCc1cc(/C=C2\CN(C3CC3)C/C(=C\c3ccc(O)c(CC=C)c3)C2=O)ccc1O,inhibition at 10 µM,RAW264.7 [1],77.5%
same,inhibition at 10 µM,RAW264.7 [4],39.5%
same,"viability at 24 h, 10 µM",[2],76.2%
same,inhibition,RAW264.7 [6],Dose-dependent effect
same,inhibition,RAW264.7 [7],Dose-dependent effect
same,Stabilty,[8],Stable
same,Activity,RAW264.7 [3],Non-Toxic
C=CCc1cc(/C=C2\CN(C(=O)c3ccc(Cl)cc3)C/C(=C\c3ccc(O)c(CC=C)c3)C2=O)ccc1O,inhibition at 10 µM,RAW264.7 [1],89.2%
same,"viability at 24 h, 10 µM",[2],66.2%
same,viability at 10 µM,[9],< 70%
C=CCc1cc(/C=C2\CN(C(=O)c3c(Cl)cccc3Cl)C/C(=C\c3ccc(O)c(CC=C)c3)C2=O)ccc1O,inhibition at 10 µM,RAW264.7 [1],79.6%
same,"viability at 24 h, 10 µM",[2],79.6%
same,Activity,RAW264.7 [3],Non-Toxic
C=CCc1cc(/C=C2\CN(Cc3ccccc3)C/C(=C\c3ccc(O)c(CC=C)c3)C2=O)ccc1O,inhibition at 10 µM,RAW264.7 [1],45.8%
same,"viability at 24 h, 10 µM",[2],62.1%
same,viability at 10 µM,[9],< 70%
C=CCc1cc(/C=C2\CN(C3CC3)C/C(=C\c3ccc(N4CCN(C)CC4)cc3)C2=O)ccc1O,inhibition at 10 µM,RAW264.7 [1],83.3%
same,inhibition at 10 µM,RAW264.7 [4],43.8%
same,"viability at 24 h, 10 µM",[2],90.3%
same,logP,[5],3.48
same,solubility kinetic,[10],22.5 mg/mL
same,inhibition,RAW264.7 [6],Dose-dependent effect
same,inhibition,RAW264.7 [7],Dose-dependent effect
same,Activity,Mus musculus,50%
same,Activity,Rattus norvegicus [11],Active
same,Activity,Rattus norvegicus [12],Active
same,Activity,Rattus norvegicus [13],Active
same,Activity,Rattus norvegicus [14],Active
same,Activity,Rattus norvegicus [15],Active
same,Activity,Rattus norvegicus [16],Active
same,Activity,Rattus norvegicus [17],Active
same,Activity,Rattus norvegicus [18],Active
same,Activity,Rattus norvegicus [19],Active
same,Activity,Rattus norvegicus [20],Active
same,Activity,Rattus norvegicus [21],Active
same,Activity,Rattus norvegicus [22],Active
same,Activity,Rattus norvegicus [23],Active
same,Activity,BEAS-2B [24],Dose-dependent effect
same,Activity,BEAS-2B [25],Dose-dependent effect
same,Activity,BEAS-2B [26],Dose-dependent effect
same,Activity,BEAS-2B [27],Dose-dependent effect
same,Stabilty,[8],Stable
C=CCc1cc(/C=C2\CN(S(=O)(=O)c3ccccc3)C/C(=C\c3ccc(O)c(CC=C)c3)C2=O)ccc1O,inhibition at 10 µM,RAW264.7 [1],24.8%
same,"viability at 24 h, 10 µM",[2],63.4%
same,viability at 10 µM,[9],< 70%
